Experimental data taken from ChEMBL document CHEMBL4673194 (RSC Med Chem, 2021).
Calls of active or inactive are those of the source. No cut-off for these calls is given here.

Assays:
[1] = system: Mycobacterium tuberculosis; assay: Antitubercular activity against Mycobacterium tuberculosis H37Rv assessed as reduction in microbial growth incubated for 5 days by visual inspection method; format: functional; conditions: 120 h, time 5 day
Outline: (§1)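 Two-fold serial dilution in Middlebrook 7H9-ADS-Gly broth, final concentrations 20 down to 1.25 μM, from DMSO stocks. Inoculated with about 10^6 CFU of mid-log H37Rv, incubated 37 °C for five days. Turbidity recorded visually, then MTT added. MIC is the lowest concentration preventing growth (yellow colour). Three biological repeats, each in technical duplicate; rifampicin control.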

[2] = molecular target: T1, Enoyl-[acyl-carrier-protein] reductase [NADH] (Mycobacterium tuberculosis) (UniProt P9WGR1); assay: Inhibition of Mycobacterium tuberculosis InhA at 40 uM using DD-CoA as substrate relative to control
T1 sequence (whole entry): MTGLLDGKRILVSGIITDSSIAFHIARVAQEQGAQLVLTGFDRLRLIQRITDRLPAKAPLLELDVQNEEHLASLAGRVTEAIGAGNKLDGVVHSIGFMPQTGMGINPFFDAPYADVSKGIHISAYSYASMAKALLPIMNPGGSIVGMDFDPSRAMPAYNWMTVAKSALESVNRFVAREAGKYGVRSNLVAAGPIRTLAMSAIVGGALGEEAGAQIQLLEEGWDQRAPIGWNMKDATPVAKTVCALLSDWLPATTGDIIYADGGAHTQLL
Outline: (§2)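 Wild-type InhA (100 nM) starts the reaction with 25 μM trans-2-dodecenoyl-CoA and 250 μM NADH in 30 mM PIPES, 150 mM NaCl, pH 6.8. Compound is present at a fixed 40 or 50 μM. Initial velocity is compared with a no-inhibitor control and expressed as percent inhibition.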

Leishmania donovani = assay: Antileishmanial activity against promastigote form of Leishmania donovani S1 Sudan assessed as reduction in parasite growth incubated for 72 hrs by alamar blue assay; format: functional, organism-based
Outline: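 S1 Sudan promastigotes kept at 26 °C in RPMI-1640 (no bicarbonate or pyruvate) with 10% FBS, subcultured twice weekly. Compounds added to promastigotes at 2 × 10^6 cells per mL at final 40, 8 and 1.6 μg mL−1, 72 h at 26 °C. Growth read by Alamar blue. IC50 from non-linear dose–response logistic regression. Triplicate. Pentamidine and amphotericin B standards.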

Vero = assay: Cytotoxicity against African green monkey Vero cells assessed as reduction in cell viability incubated for 48 hrs by neutral red assay; format: cell-based; conditions: Chlorocebus sabaeus
Outline: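 Vero cells grown in MEM with 10% heat-inactivated FCS, 0.15% NaHCO3, penicillin and streptomycin at 37 °C, 5% CO2. Seeded at 25 000 cells per well, 24 h, then compound for 48 h. Viable cells by neutral red uptake. IC50 from log plots of growth inhibition against concentration. Doxorubicin positive control, DMSO vehicle control. Top concentration 20 μM.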

[3] = system: Mycobacterium tuberculosis; assay: Antitubercular activity against Mycobacterium tuberculosis H37Rv assessed as reduction in microbial growth incubated for 5 to 7 days by inverted plate count method; format: functional; conditions: time 5-7 day
[4] = molecular target: T1, Enoyl-[acyl-carrier-protein] reductase [NADH] (Mycobacterium tuberculosis); assay: Inhibition of Mycobacterium tuberculosis InhA at 50 uM using DD-CoA as substrate relative to control; outline: as §2
[5] = molecular target: T1, Enoyl-[acyl-carrier-protein] reductase [NADH] (Mycobacterium tuberculosis); assay: Inhibition of recombinant Mycobacterium tuberculosis InhA expressed in Escherichia coli BL21 using DD-CoA as substrate by UV-Vis spectrophotometry; conditions: time 5.0 min
[6] = system: Mycobacterium tuberculosis; assay: Antitubercular activity against Mycobacterium tuberculosis H37Rv assessed as reduction in microbial growth incubated for 1 week by MTT assay; format: functional; conditions: 168 h, time 1 weeks
[7] = system: Mycobacterium tuberculosis; assay: Antitubercular activity against Mycobacterium tuberculosis H37Rv assessed as reduction in microbial growth incubated; format: functional; outline: as §1
[8] = Lipophilicity, log P of the compound; format: physicochemical; conditions: octanol/water

Row | SMILES | MIC99 [1] [µM] | IC50 (Leishmania donovani) [µM] | IC50 (Vero) [µM] | also measured
1 | CC(C)=CCC/C(C)=C\Cn1cc(COc2ccccc2O)nn1 | > 100 | 55 | > 20 | inhibition [2]: 85%
2 | CCCCCCCCc1ccc(Oc2ccccc2)c(O)c1 | – | – | – | MIC [3]: 1.9 µM
3 | CCCCCc1c(CO)nnn1Cc1ccc2ccccc2c1 | > 100 | 31.4 | > 20 | inhibition [4]: inactive
4 | Oc1ccccc1Cn1cc(-c2ccccc2)nn1 | 20 | > 60 | > 20 | inhibition [4]: inactive
5 | CCCCc1cn(Cc2ccc(Oc3ccc(Cl)cc3O)c(Cl)c2)nn1 | – | – | – | inhibition [5]: 98%; MIC [6]: 1.5 µM
6 | C[C@@H]1[C@H](O)[C@@H](C)/C=C/C=C/C=C/C=C/C=C/C=C/C=C/[C@H](O[C@@H]2O[C@H](C)[C@@H](O)[C@H](N)[C@@H]2O)C[C@@H]2O[C@](O)(C[C@@H](O)C[C@@H](O)[C@H](O)CC[C@@H](O)C[C@@H](O)CC(=O)O[C@H]1C)C[C@H](O)[C@H]2C(=O)O [AMPHOTERICIN B] | – | 0.11 | – | –
7 | CCc1cn(Cc2ccc(Oc3ccccc3C)c(O)c2)nn1 | – | – | – | MIC [7]: 3.9 µM
8 | CCCCCCCCCCCCCn1cc(COc2ccccc2O)nn1 | > 100 | 13.4 | > 20 | logP [8]: 5.67; inhibition [2]: 63%
9 | Oc1cc(Cl)ccc1Oc1ccc(Cl)cc1Cl [TRICLOSAN] | 43 | – | – | –
10 | CCCc1cn(Cc2ccccc2O)nn1 | 20 | > 60 | > 20 | inhibition [4]: 92%
11 | CCCCCc1cn(Cc2ccccc2O)nn1 | 20 | > 60 | > 20 | inhibition [4]: inactive
12 | CC(C)=CCC/C(C)=C/Cn1cc(COc2ccccc2O)nn1 | > 100 | 51.9 | > 20 | inhibition [2]: inactive
13 | Cc1ccccc1Oc1ccc(Cn2cc(-c3ccccc3)nn2)cc1O | – | – | – | MIC [7]: ≤ 11.1 µM
14 | CCc1cn(Cc2ccc(Oc3ccccc3C#N)c(O)c2)nn1 | – | – | – | MIC [7]: 2.02 µM
